# Bioassay records deposited in PubChem BioAssay by The Scripps Research Institute Molecular Screening Center.
# Sampled rows, rich in hits. Any-hit rate of the full collection: about 4.5%.
# GPR7 antagonist = GPR7 receptor antagonists, primary screen, cell-based, fluorescence, single concentration | Neuropeptides B/W receptor type 1 (Homo sapiens), P48145 | GPR7-expressing cells, fluorescence antagonist assay | inhibition, % at 4.4 µM | 290,000 compounds, 1.1% hits; in the data active = inhibition above about 16%, passing the limit was not always enough;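 also: cells stimulated with the agonist NPW; 0% = agonist with vehicle and 100% = vehicle without agonist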
# TAAR1 ag = human TAAR1 agonists, primary screen, Fluo-8 calcium fluorescence, CHO RD-HGA16 cells. Trace amine-associated receptor 1 (Homo sapiens), Q96RJ0. AID 624467, 2012. vehicle wells 0%, saturating PEA agonist 100%. activation, % at 3 µM. 360,000 compounds, 0.99% hits;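 active = activation above the mean activation of all test compounds in the run plus 3 SD, cut at about 38% in these data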
# Target sequence (Q96RJ0 whole entry, looked up): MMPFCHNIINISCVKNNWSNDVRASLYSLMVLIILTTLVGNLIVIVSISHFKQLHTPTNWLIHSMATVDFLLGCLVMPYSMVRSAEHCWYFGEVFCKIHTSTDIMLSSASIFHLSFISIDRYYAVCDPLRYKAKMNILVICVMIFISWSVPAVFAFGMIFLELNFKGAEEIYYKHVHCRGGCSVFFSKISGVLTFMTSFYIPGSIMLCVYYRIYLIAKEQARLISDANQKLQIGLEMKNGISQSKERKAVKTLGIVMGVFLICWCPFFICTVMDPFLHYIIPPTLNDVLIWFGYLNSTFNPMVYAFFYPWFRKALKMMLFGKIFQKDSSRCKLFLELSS
#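 Test system: RD-HGA16 (CHO) cells co-expressing Gα16 and hTAAR1 | Doses: Single dose, 3 µM | Schedule: 17-24 h seeding, 75 min 37 °C dye, 30 min RT | Evaluation: % activation from peak over basal fluorescence ratio, DMSO-to-PEA scaled | Technique: Kinetic Fluo-8 calcium fluorescence | Benchmarks: Low control DMSO, high control PEA (EC100)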
# OX1R antag-1 = antagonists of human orexin 1 receptor (OX1R). Orexin/Hypocretin receptor type 1 (Homo sapiens), O43613. AID 485270, 2010. OX1R-expressing cells, FRET antagonist read-out. inhibition, % at 6.6 µM. 330,000 compounds, 1.8% hits; in the data active = inhibition mostly above about 38%, no sharp cut-off; inactive = mostly below about 40%;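 also: 0% = agonist challenge alone and 100% = reference antagonist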
# Target sequence (O43613 whole entry, looked up): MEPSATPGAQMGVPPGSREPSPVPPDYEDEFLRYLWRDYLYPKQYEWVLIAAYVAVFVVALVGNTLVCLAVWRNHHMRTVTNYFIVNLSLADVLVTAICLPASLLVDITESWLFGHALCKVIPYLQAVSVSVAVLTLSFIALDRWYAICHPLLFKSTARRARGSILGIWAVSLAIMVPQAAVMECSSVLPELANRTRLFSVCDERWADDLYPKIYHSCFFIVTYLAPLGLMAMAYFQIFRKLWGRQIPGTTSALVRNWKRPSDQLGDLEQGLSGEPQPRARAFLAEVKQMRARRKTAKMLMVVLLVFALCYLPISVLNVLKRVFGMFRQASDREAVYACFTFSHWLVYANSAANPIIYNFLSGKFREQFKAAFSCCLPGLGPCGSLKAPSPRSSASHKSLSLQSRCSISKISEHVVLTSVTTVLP
# CHO parental Ca = ATP-evoked calcium signal inhibitors, parental CHO, primary screen, counter-screen for OX1R antagonist project, cell-based, fluorescence, Fluo-8 calcium dye. AID 463079, 2010. inhibition, % at 5.6 µM. 330,000 compounds, 0.63% hits. parental CHO-K1, ATP-induced calcium, Fluo-8 fluorescence;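 active = inhibition above that plate's mean sample inhibition plus 3 SD, cut at about 26% in these data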;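 also: 0% = ATP-challenged DMSO wells and 100% = DMSO wells without ATP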
#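 Measured by: calcium-sensitive Fluo-8 fluorescence / Test system: CHO parental line / Controls: ATP-challenged DMSO wells low, unchallenged DMSO wells high / Measure: % inhibition / Compound: single nominal dose of 5.6 µM per compound / Replicates: single well per compound, no replicates / Reagent: ATP as calcium-mobilizing challenge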
# TAAR1 antag = human TAAR1 antagonists, primary screen, Fluo-8 calcium fluorescence, CHO RD-HGA16 cells; Trace amine-associated receptor 1 (Homo sapiens), Q96RJ0; antagonist; inhibition, % at 3 µM; 360,000 compounds, 1.5% hits; AID 624466, 2012;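 active = inhibition above a per-plate cutoff, the mean inhibition of test compounds on that plate plus 3 SD, cut at about 49% in these data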;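 also: 0% = DMSO plus EC80 beta-PEA response and 100% = DMSO alone without agonist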
#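 Test system: hTAAR1-expressing CHO RD-HGA16 cells, Gα16-coupled; Probe or stimulus: EC80 β-phenethylamine stimulus; Compound dosing: single nominal final test compound concentration of 3 µM; Timing: 140 s kinetic read after compound, 140 s after agonist; Signal: Fluo-8 calcium-sensitive fluorescence; Measure: % inhibition of agonist calcium response; Controls: DMSO and EC80 PEA controls.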
# OX1R antag-2 = OX1R (HCRTR1) antagonists, primary screen, fluorescence, CHO/OX1R cells, Fluo-8 calcium, orexin A; Orexin/Hypocretin receptor type 1 (Homo sapiens), O43613; Fluo-8 calcium fluorescence; inhibition, % at 5 µM; 330,000 compounds, 0.43% hits; AID 434989, 2010;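 active = inhibition above its plate's threshold, mean inhibition of all tested compounds on the plate plus 3 SD, cut at about 37% in these data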;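 also: 0% = orexin A challenge wells and 100% = SB-334867-A antagonist wells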
# nonsel antag count = nonselective antagonists in TAAR1 counter-screen cells, counter-screen for hTAAR1 antagonist project, cell-based, fluorescence, calcium | shares compounds with TAAR1 antag | counterscreen cell line, antagonist mode | inhibition, % at 3 µM | 2,400 compounds, 77% hits; in the data active = inhibition above about 22%;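 also: CHO-Ga16 host cells stimulated with ATP at an EC80 level; 0% = agonist EC80 plus vehicle and 100% = vehicle without agonist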
# TAAR1 antag conf = human TAAR1 antagonists, retest of hits, confirmation, cell-based, fluorescence | TAAR1-expressing cells, fluorescence antagonist read-out | inhibition, % at 3 µM | 2,400 compounds, 40% hits | AID 651785, 2012 | shares compounds with TAAR1 antag; in the data active = inhibition above about 49%;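 also: CHO-Ga16 host cells challenged with agonist PEA near its EC80; 0% = agonist at EC80 plus vehicle and 100% = vehicle with no agonist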
# Ga16 ag counter = calcium activation in Ga16-expressing cells, counter-screen for TAAR1 antagonist project, cell-based, fluorescence. shares compounds with TAAR1 antag. agonist counterscreen. activation, % at 3 µM. 2,400 compounds, 18% hits; in the data active = activation above about 12%;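 also: 0% = vehicle wells and 100% = saturating stimulus response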
# TAAR1 ag count = TAAR1 activation by candidate antagonists – cell-based, fluorescence, counter-screen for TAAR1 antagonist project; 2,400 compounds, 2% hits; activation, % at 3 µM; shares compounds with TAAR1 antag; hTAAR1 cell line, agonist mode; in the data active = activation above about 37%;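 also: CHO cells stably expressing TAAR1 with calcium dye readout; 0% = DMSO vehicle and 100% = full agonist response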
# An asterisk follows results filed as active; . = no result shown.
SMILES,GPR7 antagonist,TAAR1 ag,OX1R antag-1,CHO parental Ca,TAAR1 antag,OX1R antag-2,nonsel antag count,TAAR1 antag conf,Ga16 ag counter,TAAR1 ag count
COc1ccc(C(=O)C(CN2CCCC2)c2ccccc2)cc1 (stereo not drawn),1,13,20,-3,-12,-10,.,.,.,.
NC(=O)C1CCN(C(=O)c2ccc3c(=O)n(Cc4ccco4)c(SCc4ccc([N+](=O)[O-])cc4)nc3c2)CC1,6,3,10,-20,49*,-28,31*,41,5,7
COc1ccccc1N(C)S(=O)(=O)c1ccc(C(=O)OC(C)C(=O)NCc2ccc3c(c2)OCO3)cc1 (stereo not drawn),-1,21,6,-4,56*,-7,36*,56*,12*,12
COc1ccc(-n2nc(C(=O)NCC(=O)Nc3cc(OC)c(OC)c(OC)c3)c3ccccc3c2=O)cc1,-11,18,30,-11,58*,-25,28*,51*,7,8
COc1ccccc1/C=C/C(=O)Nc1cccc(S(=O)(=O)N2CCOCC2)c1,.,9,10,-22,59*,-5,24*,45,5,3
O=C(Nc1cc(=O)c2ccccc2o1)N1CCOCC1,-24,17,22,-22,64*,-25,17,26,7,5
COc1cc(Cn2c3ccc(NC(=O)CCc4ccc(O)cc4)cc3c(=O)n2C)ccc1F,.,1,.,.,-2,.,.,.,.,.
O=C1[C@H]2[C@@H](/C=C/c3ccccc3)N3C(=O)CN(Cc4ccccn4)C(=O)[C@@]3(Cc3ccccc3)[C@H]2C(=O)N1c1ccccc1,-10,23,16,-18,70*,-32,28*,48,10,8
CC(C)(C)c1cc(=O)n2c(C#N)c(C#N)nc2[nH]1,-7,3,19,3,8,-4,.,.,.,.
O=C(c1ccc(Br)o1)N(Cc1ccccc1)Cc1ccccc1,-13,16,24,-30,50*,-51,13,14,1,0
COc1cccc(C(=O)Nc2c(C(N)=O)oc3ccccc23)c1,-8,12,77*,-15,56*,6,24*,41,7,9
CN1C(c2ccccc2)CC(C)(O)CC1c1ccccc1 (stereo not drawn),.,0,.,.,-13,.,.,.,.,.
N#CCC(=O)Nc1ccc(C(=O)OCC(=O)N=c2sccn2Cc2ccccc2Cl)cc1,.,8,14,1,26,4,.,.,.,.
O=C1c2ccccc2C(=O)N1CCc1nc(-c2ccc(Cl)cc2)no1,-1,19,8,-5,63*,-10,29*,37,6,2
COc1ccc(-c2cnc(C(O)c3ccc(C(C)(C)C)cc3)[nH]2)cc1 (stereo not drawn),.,6,.,.,-8,.,.,.,.,.
Cc1ccc(-c2nc(N/N=C/c3ccncc3)c3ccccc3n2)cc1,8,11,-1,-8,57*,-20,27*,44,4,1
CCOC(=O)[C@]12CCCC=C1N(CCc1ccc(OC)c(OC)c1)C(=O)[C@H](CC(=O)NCc1ccc(C)o1)C2,.,2,.,.,-1,.,.,.,.,.
O=C(NC1(Cc2ccccc2)CCN(CCCc2ccccc2)C1=O)c1ccccc1 (stereo not drawn),.,25,8,-6,66*,-8,26*,48,8,12
COc1ccc(CCNC(=O)C2CCCN(S(=O)(=O)c3ccccc3)C2)cc1 (stereo not drawn),-8,1,16,-10,8,-24,.,.,.,.
CCCCN(C(=O)c1cnccn1)c1c(N)n(CCC)c(=O)[nH]c1=O,.,5,3,-13,-16,-18,.,.,.,.
CN(Cc1ccccc1)C(=O)c1ccc2nc([C@@H]3O[C@H](CO)[C@H](O)[C@H](O)[C@H]3O)[nH]c2c1,.,1,.,.,-23,.,.,.,.,.
COc1cc(/C=C2\SC(=S)N(CCC(=O)Nc3ccccn3)C2=O)cc(OC)c1OC,-16,13,10,-25,44,-37,.,.,.,.
Cc1ccc(NC(=O)c2ccc(S(=O)(=O)N3CCC(C)CC3)cc2)cc1,-5,29,6,-3,79*,-12,0,-4,1,-2
O=C(Nc1ccc(N2CCOCC2)c(S(=O)(=O)Nc2ccccc2Cl)c1)c1ccc(F)cc1,.,9,13,4,70*,23,36*,53*,13*,14
CCN1CCN(c2nc(SC)nc3sc4c(c23)CC(C)(C)OC4)CC1,4,2,.,.,5,.,.,.,.,.
SMILES,GPR7 antagonist,TAAR1 ag,OX1R antag-1,CHO parental Ca,TAAR1 antag,OX1R antag-2,nonsel antag count,TAAR1 antag conf,Ga16 ag counter,TAAR1 ag count
O=C(N[C@H](C(=O)N1CCC[C@H]1C(=O)NC1CCCC1)C1CCCCC1)c1cccs1,.,-1,.,.,-28,.,.,.,.,.
CNc1ncn(-c2c(C)cccc2C)c(=O)n1,.,1,.,.,-14,.,.,.,.,.
CCN=C1NC(c2ccccc2)C(C(=O)OC)=C(C)N1Cc1ccc(C(F)(F)F)cc1 (stereo not drawn),.,24,.,.,21,.,.,.,.,.
CC[C@H](C)[C@H]1CNC(=O)C(=O)N1CC1CCN(CCc2ccccc2)CC1,.,2,.,.,6,.,.,.,.,.
CC(C)(C)OC(=O)NCCCC[C@H](NC(=O)c1nc[nH]c1C(=O)N1CCN(C(=O)OC(C)(C)C)CC1)C(=O)OC(C)(C)C,-13,14,-1,-17,50*,-39,17,39,6,8
O=C(/C=C/c1cn(-c2ccccc2)nc1-c1cccs1)NCCN1CCOCC1,0,21,13,-22,53*,-30,28*,37,9,9
CCCCc1c(-c2ccccc2OC)ncn1CCc1cccc(OC)c1,.,25,.,.,17,.,.,.,.,.
O=C(NCc1ccccc1)[C@@H]1CCCN1C(=O)[C@H]1CCCN1C(=O)N1CCCCC1,.,0,.,.,-3,.,.,.,.,.
CN(C)CC(=O)N[C@@H]1CC[C@@H](CCNS(=O)(=O)c2ccccc2)O[C@@H]1CO,.,2,.,.,-1,.,.,.,.,.
COCC1CN(CCc2ccc(F)cc2)S(=O)(=O)c2c(OCCN3C(=O)[C@@H]4[C@H](C3=O)[C@@H]3C=C[C@H]4C3)cccc2O1 (stereo partly drawn),.,18,.,.,63*,.,36*,58*,9,12
